This is an account of results in ChEMBL document CHEMBL1828596, “Synthesis of methoxy- and bromo-substituted indirubins and their activities on apoptosis induction in human neuroblastoma cells” (Bioorg Med Chem Lett, 2011).

Activity calls are given as the source filed them. The rule behind the calls is not given here.

The subject of data set [1] is NB39. Briefly: Cytotoxicity against human NB39 cells assessed as cell viability after 48 hrs by MTT assay. Type of data set: functional, cell-based. In short, it runs like this:
(§1)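 MTT viability assay in neuroblastoma lines (IMR-32, SK-N-SH, NB-39) and normal cells (NHDF, HUVEC). Cells were exposed to the indicated concentrations of compound or DMSO vehicle for 48 h. Survival is expressed relative to the vehicle control as mean ± SEM, n = 3.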
(Formazan colour is commonly taken as a measure of viable cells.)

The subject of data set [2] is SK-N-SH. Briefly: Cytotoxicity against human SK-N-SH cells assessed as cell viability after 48 hrs by MTT assay. Type of data set: functional, cell-based. In short, it runs like this:
as §1

The test system of data set [3] is IMR-32. Briefly: Cytotoxicity against human IMR32 cells assessed as cell viability after 48 hrs by MTT assay. Type of data set: functional, cell-based. In short, it runs like this:
as §1

Data set [4] relates to HUVEC. Briefly: Cytotoxicity against human HUVEC cells assessed as cell viability after 48 hrs by MTT assay. The class given is cell-based. The gist of the method: as §1
Data set [5] deals with NHDF. Briefly: Cytotoxicity against human NHDF cells assessed as cell viability after 48 hrs by MTT assay. Type of data set: cell-based. In short, it runs like this:
as §1

The nature of data set [6]: (§2) Cytotoxicity against human NHDF cells assessed as cell viability up to 40 uM after 48 hrs by MTT assay. Type of data set: cell-based. The note with it: NHDF cells, read-out: Activity. In short, it runs like this:
as §1

The nature of data set [7]: (§3) Cytotoxicity against human HUVEC cells assessed as cell viability up to 40 uM after 48 hrs by MTT assay. The class given is cell-based. The note with it: HUVEC cells, read-out: Activity. In short, it runs like this: as §1
Data set [8] relates to IMR-32. Briefly: Cytotoxicity against human IMR32 cells assessed as cell viability up to 40 uM after 48 hrs by MTT assay. Type of data set: functional, cell-based. In short, it runs like this:
as §1

The subject of data set [9] is SK-N-SH. Briefly: Cytotoxicity against human SK-N-SH cells assessed as cell viability up to 40 uM after 48 hrs by MTT assay. Type of data set: functional, cell-based. The gist of the method: as §1
Data set [10] has as its system NB39. Briefly: Cytotoxicity against human NB39 cells assessed as cell viability up to 40 uM after 48 hrs by MTT assay. The class given is functional, cell-based. The gist of the method: as §1
Data set [11] deals with NHDF. The description is as §2. The class given is cell-based. The note with it: nhdf, 48 h. The gist of the method:
as §1

Data set [12] relates to HUVEC. The data set is described as §3. The class given is cell-based. The note with it: huvec, 48 h. The gist of the method:
as §1

The subject of data set [13] is IMR-32. Briefly: Induction of apoptosis in human IMR32 cells assessed as cellular shrinkage at 1 x 10^-6 to 1 x 10^-4 M after 24 hrs using Hoechst 33342 staining by fluorescent microscopic analysis. Type of data set: functional, cell-based. The gist of the method: (§4)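 IMR-32 cells were exposed to compound (1 × 10⁻⁶–1 × 10⁻⁴ M) or cisplatin (1 × 10⁻⁴ M) for 24 h, then stained with Hoechst 33342. Phase-contrast and fluorescence microscopy were used to assess nuclear morphology (shrinkage, chromatin condensation, fragmented nuclei).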

Data set [14] relates to IMR-32. Briefly: Induction of apoptosis in human IMR32 cells assessed as chromatin condensation at 1 x 10^-6 to 1 x 10^-4 M after 24 hrs using Hoechst 33342 staining by fluorescent microscopic analysis. Type of data set: functional, cell-based. The gist of the method: as §4
Data set [15] has as its system IMR-32. Briefly: Induction of apoptosis in human IMR32 cells assessed as appearance of fragmented nuclei at 1 x 10^-6 to 1 x 10^-4 M after 24 hrs using Hoechst 33342 staining by fluorescent microscopic analysis. The class given is functional, cell-based. The gist of the method: as §4
In data set [16] the test system is IMR-32. Briefly: Induction of apoptosis human IMR32 cells assessed as increase in early apoptotic cells at 100 uM after 48 hrs using annexin V-propidium iodide staining by flow cytometry. Type of data set: functional, cell-based. The gist of the method:
(§5)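 IMR-32 cells were treated with compound at 100 μM or DMSO vehicle for 48 h; untreated cells served as the normal group. Cells were double-stained with Annexin V-Alexa Fluor 488 and propidium iodide and analysed by flow cytometry. Early apoptosis was read as Annexin+/PI− and late apoptosis as Annexin+/PI+. Groups were compared with one-way ANOVA and Bonferroni post hoc test versus vehicle.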
(A flow cytometer gives signals particle by particle.)

Data set [17] concerns IMR-32. Briefly: Induction of apoptosis human IMR32 cells assessed as increase in late apoptotic cells at 100 uM after 48 hrs using annexin V-propidium iodide staining by flow cytometry. The class given is functional, cell-based. In short, it runs like this: as §5
Data set [18] has as its system IMR-32. Briefly: Cytotoxicity against human IMR32 cells assessed as cell survival at 100 uM. The note with it: read-out: Activity. Type of data set: functional. The gist of the method:
as §1

Data set [19] has as its system SK-N-SH. Briefly: Cytotoxicity against human SK-N-SH cells assessed as cell survival at 100 uM. Type of data set: functional. The note with it: read-out: Activity. In short, it runs like this:
as §1

The nature of data set [20]: Cytotoxicity against human NB39 cells assessed as cell survival at 100 uM. The note with it: read-out: Activity. The class given is functional. In short, it runs like this: as §1
Data set [21] can be described thus: Cytotoxicity against human NHDF cells assessed as cell survival at 100 uM. The class given is cell-based. The note with it: read-out: Activity. The gist of the method:
as §1

Data set [22] in a line: Cytotoxicity against human HUVEC cells assessed as cell survival at 100 uM. The class given is cell-based. The note with it: read-out: Activity. In short, it runs like this:
as §1

Consider `O=Nc1c(-c2c(O)[nH]c3ccccc23)[nH]c2ccccc12` [INDIRUBIN-3-MONOXIME], for which the outcome with NB39 [1], in the data set with SK-N-SH [2] and with IMR-32 [3] was Active. The Activity entry in the data set with HUVEC [4] was “Non-toxic”.

On to `O=C1C(c2c(O)[nH]c3c(Br)cccc23)=Nc2ccccc21`, for which the Activity entry in the data set on NHDF [5] and with HUVEC [4] was “Non-toxic” throughout. Further, the outcome with NB39 [1], with SK-N-SH [2] and with IMR-32 [3] was inactive.

On to `O=C1C(c2c(O)[nH]c3ccc(Br)cc23)=Nc2ccccc21`, for which the Activity entry with NHDF [5] and with HUVEC [4] was “Non-toxic” in each case. The outcome with NB39 [1], in the data set on SK-N-SH [2] and in the data set with IMR-32 [3] was inactive.

As to `COc1ccc2c(c1)N/C(=C1\C(=O)Nc3ccccc31)C2=O`, the result with NB39 [1], with SK-N-SH [2] and in the data set on IMR-32 [3] was Active. Also, the results for the viability at 48 h in data set [6] and in data set [7] were 82% and 60%, respectively.

For the molecule `O=C1C(c2c(O)[nH]c3ccccc23)=Nc2ccc(Br)cc21`, the Activity entry in the data set with NHDF [5] and in the data set with HUVEC [4] was “Non-toxic” throughout. In addition, the outcome with NB39 [1], in the data set on SK-N-SH [2] and in the data set on IMR-32 [3] was inactive.

As to `COc1ccc2[nH]c(O)c(C3=Nc4ccccc4C3=O)c2c1`, the Activity entry in the data set with NHDF [5] and in the data set with HUVEC [4] was “Toxic” in each case. In addition, the outcome in the data set on NB39 [1], in the data set on SK-N-SH [2] and with IMR-32 [3] was Active.

`COc1cccc2c1NC(=O)/C2=C1\Nc2ccccc2\C1=N/O`: the outcome with NB39 [1], with SK-N-SH [2] and in the data set on IMR-32 [3] was Active.

`CCc1ccc2c(c1)C(=O)/C(=C1/C(=O)Nc3ccccc31)N2`: the result in the data set on IMR-32 [8], with SK-N-SH [9] and in the data set with NB39 [10] was inactive. The Activity result in the data set on NHDF [11] and with HUVEC [12] was “Non-toxic” in each case.

`O=C1C(c2c(O)[nH]c3ccccc23)=Nc2cc(Br)ccc21`: the Activity result in the data set on NHDF [5] and with HUVEC [4] was “Non-toxic” in each case. For the same molecule, the result with NB39 [1], with SK-N-SH [2] and in the data set on IMR-32 [3] was inactive.

As for `COc1ccc2c(c1)/C(=C1/Nc3ccccc3/C1=N\O)C(=O)N2`, the result with NB39 [1], with SK-N-SH [2] and with IMR-32 [3] was Active.

For the molecule `COc1ccc2c(c1)NC(=O)/C2=C1\Nc2ccccc2C1=O`, the result in the data set on IMR-32 [8], in the data set with SK-N-SH [9] and in the data set with NB39 [10] was inactive. For the same molecule, the Activity result with NHDF [11] and in the data set on HUVEC [12] was “Non-toxic” in each case.

Consider `COc1cccc2c1NC(=O)/C2=C1\Nc2ccccc2C1=O`, for which the outcome in the data set with IMR-32 [8], with SK-N-SH [9] and with NB39 [10] was inactive. Moreover, the Activity result in the data set with NHDF [11] and in the data set with HUVEC [12] was “Non-toxic” throughout.

Take `COc1ccc2c(c1)C(=O)C(c1c(O)[nH]c3ccccc13)=N2`: the Activity result in the data set with NHDF [5] and in the data set on HUVEC [4] was “Non-toxic” each time. Moreover, the outcome in the data set with NB39 [1], in the data set with SK-N-SH [2], with IMR-32 [3], in the data set with IMR-32 [13], in the data set with IMR-32 [14] and in the data set with IMR-32 [15] was Active. Further, the result in the data set with IMR-32 [16] and in the data set with IMR-32 [17] was Active. For the same molecule, the viability at 100 µM in the data set with IMR-32 [18] came out at 10%; in the data set with SK-N-SH [19], 10%; in [20], 10%; in data set [21], 80%; in data set [22], 40%.

For `O=C1C(c2c(O)[nH]c3cc(Br)ccc23)=Nc2ccccc21`, the Activity result in the data set with NHDF [5] and with HUVEC [4] was “Non-toxic” throughout. The result in the data set on NB39 [1], in the data set with SK-N-SH [2] and with IMR-32 [3] was inactive.

Regarding `Cc1ccc2c(c1)C(=O)C(c1c(O)[nH]c3ccccc13)=N2`, the result in the data set with IMR-32 [8], in the data set with SK-N-SH [9] and in the data set on NB39 [10] was inactive. The Activity entry in the data set with NHDF [11] and in the data set on HUVEC [12] was “Non-toxic” throughout.

In the case of `O=C1Nc2ccccc2/C1=C1/Nc2ccccc2C1=O` [INDIRUBIN], the outcome in the data set on IMR-32 [8], in the data set on SK-N-SH [9] and in the data set on NB39 [10] was inactive. Further, the Activity entry with NHDF [11] and with HUVEC [12] was “Non-toxic” each time.

As to `O=C1Nc2cc(Br)ccc2/C1=C1/Nc2ccccc2/C1=N\O`, the result with NB39 [1], in the data set on SK-N-SH [2] and in the data set with IMR-32 [3] was Active.

With `COc1ccc2c(c1)NC(=O)/C2=C1\Nc2ccccc2\C1=N/O`, the Activity entry with NHDF [5] and in the data set with HUVEC [4] was “Non-toxic” each time. The result with NB39 [1], with SK-N-SH [2] and with IMR-32 [3] was Active.

For the molecule `COc1ccc2c(c1)C(=N\O)/C(=C1/C(=O)Nc3ccccc31)N2`, the Activity entry in the data set on NHDF [5] and in the data set on HUVEC [4] was “Non-toxic” throughout. Further, the result in the data set with NB39 [1], in the data set on SK-N-SH [2] and in the data set on IMR-32 [3] was inactive.
